According to ChEMBL document CHEMBL1212902, “Efficient synthesis and biological evaluation of demethyl geranylgeranoic acid derivatives” (Bioorg Med Chem, 2010):
The source made the active and inactive calls. The rule behind the calls is not given here.

Assays:
[1] = biological target: T1, Cellular retinoic acid-binding protein 2 (Rattus norvegicus) (UniProt P51673); experiment: Transcriptional activation of rat CRABP2 expressed in human MG63 cells coexpressing RXRE at 1 uM after 48 hrs; type: cell-based; details: MG-63
T1 sequence (whole entry): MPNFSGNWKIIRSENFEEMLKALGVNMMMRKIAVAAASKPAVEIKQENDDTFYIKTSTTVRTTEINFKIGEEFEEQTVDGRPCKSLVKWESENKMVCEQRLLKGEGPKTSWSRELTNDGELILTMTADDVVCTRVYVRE
Summary of the method: (§1)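 MG-63 cells were seeded at 2 × 10^5/well, then transfected using Tfx-50 with an SV40-Luc pGL3 reporter plus pRL-CMV. Cells were treated at 10^-6 M for 2 days. Luciferase was normalised to Renilla and reported as fold versus ethanol control, from at least three repeats with SEM.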

[2] = biological target: T2, Retinoic acid receptor beta (Homo sapiens) (UniProt P10826); experiment: Transcriptional activation of human RARbeta expressed in human MG63 cells coexpressing RARE at 1 uM after 48 hrs by luciferase reporter gene assay; type: cell-based; details: MG-63; summary of the method: as §1
T2 sequence (whole entry): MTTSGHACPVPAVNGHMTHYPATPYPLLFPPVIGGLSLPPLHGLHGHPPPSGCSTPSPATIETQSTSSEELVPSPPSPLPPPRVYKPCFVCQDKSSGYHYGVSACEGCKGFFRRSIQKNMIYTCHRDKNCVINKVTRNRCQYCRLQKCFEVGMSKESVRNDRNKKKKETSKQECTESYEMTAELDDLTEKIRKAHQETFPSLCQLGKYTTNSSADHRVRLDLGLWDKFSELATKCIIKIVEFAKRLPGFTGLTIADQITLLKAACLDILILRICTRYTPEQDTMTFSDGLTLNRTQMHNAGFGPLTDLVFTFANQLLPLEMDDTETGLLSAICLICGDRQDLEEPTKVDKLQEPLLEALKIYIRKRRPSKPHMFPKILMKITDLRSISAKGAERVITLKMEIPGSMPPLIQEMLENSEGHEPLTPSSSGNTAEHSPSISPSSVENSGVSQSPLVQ

HL-60 [3] = experiment: Antiproliferative activity against human HL60 cells after 24 hrs; type: functional, cell-based
HL-60 [4] = experiment: Induction of apoptosis in human HL60 cells after 24 hrs; type: functional, cell-based; details: in the assay text read “after 3 days” for “after 24 hrs”
Summary of the method: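 HL-60 cells were seeded at 10^5 cells/well in RPMI-1640 and treated at 10^-6–10^-4 M. They were propidium iodide-stained and analysed by flow cytometry for cell cycle. Apoptosis is expressed as percent dead cells relative to the total untreated cell count, shown as mean with SEM.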

HL-60 [5] = experiment: Induction of cell differentiation in human HL60 cells assessed as differentiation in to granulocytes; type: functional, cell-based
HL-60 [6] = experiment: Cell cycle arrest in human HL60 cells assessed as accumulation at G0/G1 phase at 25 uM after 24 hrs by flow cytometry; type: functional, cell-based
Summary of the method: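 HL-60 cells grown in RPMI-1640 with 10% charcoal-stripped FCS and kanamycin at 37 °C in 5% CO2. Cells were exposed at 2.5 × 10^-5 M for 24 h, stained with propidium iodide at 4 °C for 20 min and analysed on a 488 nm flow cytometer. The percentage of cells in G0/G1 is given relative to untreated cells.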

[7] = biological target: T3, Retinoic acid receptor RXR-alpha (Homo sapiens) (UniProt P19793); experiment: Transcriptional activation of Gal4-tagged human RXRalpha expressed in human MG63 cells at 1 uM after 48 hrs; type: cell-based; details: MG-63
T3 sequence (whole entry): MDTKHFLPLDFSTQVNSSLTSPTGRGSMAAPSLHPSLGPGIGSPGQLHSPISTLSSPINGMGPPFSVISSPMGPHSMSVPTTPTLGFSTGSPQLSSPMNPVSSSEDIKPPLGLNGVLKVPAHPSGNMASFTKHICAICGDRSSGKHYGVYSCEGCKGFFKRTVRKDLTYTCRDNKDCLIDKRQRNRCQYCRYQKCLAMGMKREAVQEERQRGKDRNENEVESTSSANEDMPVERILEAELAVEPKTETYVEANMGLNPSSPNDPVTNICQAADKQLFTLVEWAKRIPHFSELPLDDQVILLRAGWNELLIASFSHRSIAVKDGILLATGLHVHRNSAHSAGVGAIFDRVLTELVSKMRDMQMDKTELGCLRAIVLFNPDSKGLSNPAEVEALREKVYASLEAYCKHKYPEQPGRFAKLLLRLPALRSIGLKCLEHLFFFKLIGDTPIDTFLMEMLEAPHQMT
Summary of the method: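 Human osteosarcoma MG-63 cells in DMEM with 10% charcoal-stripped FCS were seeded at 2 × 10^5/well the day before transfection. They were cotransfected with human RXR fused to the GAL4 DNA-binding domain, a GAL4-site luciferase reporter and a pRL-CMV control. Cells were then exposed at 10^-6 M for 48 h. Firefly luciferase was normalised to Renilla and expressed as fold over ethanol vehicle, from three experiments with SEM.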

Row | Structure (SMILES) | Activity [1] | Activity [2] | Activity (HL-60 [3]) | Activity (HL-60 [4]) | Activity (HL-60 [5]) | Activity (HL-60 [6]) | Activity [7]
1 | C/C=C/CC/C(C)=C/CC/C(C)=C/CC/C(C)=C/C(=O)O | inactive | Active |  |  |  |  | 
2 | CC(C)=CCC/C(C)=C/CC/C=C/CC/C(C)=C/C(=O)O | inactive | Active |  |  |  |  | 
3 | CC(C)=CCC/C(C)=C/CC/C(C)=C/CC/C=C/C(=O)O | inactive | Active | Active | Active | Active | Active | Active
4 | CC(C)=CCC/C=C/CC/C(C)=C/CC/C(C)=C/C(=O)O | inactive | Active |  |  |  |  | 
